According to ChEMBL document CHEMBL3860025, “Antiproliferative and Anti-inflammatory Withanolides from Physalis angulata” (J Nat Prod, 2016):
pIC50: −log10 of the molar value.

Tests used:
[1] = Antiproliferative activity against human 786-0 cells assessed as inhibition of cell viability after 48 hrs by MTT reduction assay; assay type: functional, cell-based; settings: 786-0, 48 h
Summary of the method: (§1)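 Cells grown in RPMI-1640 or EMEM with 10% FBS at 37 °C under 5% CO2. Seeded at 1 × 10^4 cells/well for 12 h, then exposed to a range of compound concentrations for 48 h. Viability read by MTT reduction. 5-Fluorouracil was the positive control. Each assay was repeated three times, and IC50 reported as mean ± SD.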

[2] = Antiproliferative activity against human 22Rv1 cells assessed as inhibition of cell viability after 48 hrs by MTT reduction assay; assay type: functional, cell-based, CWR22R; settings: 22Rv1, 48 h; summary of the method: as §1
[3] = Antiproliferative activity against human A375-S2 cells assessed as inhibition of cell viability after 48 hrs by MTT reduction assay; assay type: functional, cell-based; settings: A375-S2, 48 h; summary of the method: as §1
[4] = Antiproliferative activity against human C4-2B cells assessed as inhibition of cell viability after 48 hrs by MTT reduction assay; assay type: functional, cell-based; settings: LNCaP C4-2B; summary of the method: as §1
[5] = Antiinflammatory activity in mouse RAW264.7 cells assessed as inhibition of LPS-induced nitric oxide production after 24 hrs by Griess assay; assay type: functional, cell-based; settings: RAW264.7, 24 h
Summary of the method: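 RAW 264.7 macrophages seeded at 1 × 10^6 cells/well, then incubated 24 h at 37 °C with LPS (1 μg/mL), with or without test compounds. NO measured by Griess reagent (0.1% N-(1-naphthyl)ethylenediamine plus 1% sulfanilamide in 5% H3PO4), absorbance at 540 nm. NO concentration and inhibition rate calculated from a standard curve. Hydrocortisone served as positive control.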

[6] = Antiproliferative activity against human ACHN cells assessed as inhibition of cell viability after 48 hrs by MTT reduction assay; assay type: functional, cell-based; summary of the method: as §1
[7] = Antiproliferative activity against human A498 cells assessed as inhibition of cell viability after 48 hrs by MTT reduction assay; assay type: functional, cell-based; settings: A498, 48 h; summary of the method: as §1

Row | SMILES | pIC50 [1] | pIC50 [2] | pIC50 [3] | pIC50 [4] | pIC50 [5] | pIC50 [6] | pIC50 [7]
1 | CC(=O)O[C@H]1C=C([C@H](C)[C@H]2CC(C)=C(C)C(=O)O2)[C@@]2(C)CC[C@H]3[C@@H](C[C@@H](O)[C@@]4(Cl)CC=CC(=O)[C@]34C)[C@]12O | 6.38 | 6.32 | 5.47 | 6.29 | 5.47 | 5.32 | 6.38
2 | CC1=C(CO)C[C@H]([C@]2(C)OC(=O)[C@]34[C@H](O)C[C@H]5[C@@H](CC=C6CC=CC(=O)[C@@]65C)[C@]3(O)[C@H](O)C[C@H]24)OC1=O | < 5.00 | < 5.00 | < 5.00 | < 5.00 | 4.76 | < 5.00 | < 5.00
3 | CC1=C(C)C(=O)O[C@@H]([C@@H](C)C2=C[C@@H]3OC(C)(C)O[C@@]34[C@@H]3C[C@@H](O)[C@@]5(O)CC=CC(=O)[C@]5(C)[C@H]3CC[C@]24C)C1 | < 5.00 | < 5.00 | < 5.00 | < 5.00 | 4.25 | < 5.00 | < 5.00
4 | CC(=O)O[C@H]1[C@@H]2O[C@]2([C@H](C)[C@H]2CC(C)=C(C)C(=O)O2)[C@@]2(C)CC[C@H]3[C@@H](C[C@H]4O[C@]45CC=CC(=O)[C@]35C)[C@@]12O | < 5.00 | < 5.00 | < 5.00 | < 5.00 | 5.60 | < 5.00 | < 5.00
5 | CC1=C(C)C(=O)O[C@@H]([C@]2(C)OC(=O)[C@]34CC[C@H]5[C@@H](CC=C6CC=CC(=O)[C@@]65C)[C@@](O)(O3)[C@@H](O)C[C@H]24)C1 | < 5.00 | < 5.00 | < 5.00 | < 5.00 | 4.59 | < 5.00 | < 5.00
6 | CC(=O)O[C@H]1C=C([C@H](C)[C@H]2CC(C)=C(C)C(=O)O2)[C@@]2(C)CC[C@H]3[C@@H](C[C@H]4O[C@]45CC=CC(=O)[C@]35C)[C@]12O | 6.18 | 6.20 | 5.47 | 6.74 | 5.52 | 5.97 | 6.18
7 | CC(=O)O[C@H]1C=C([C@H](C)[C@H]2CC(C)=C(C)C(=O)O2)[C@@]2(C)CC[C@H]3[C@@H](C[C@@H](O)[C@@]4(O)C[C@@H](O)CC(=O)[C@]34C)[C@@]12O | < 5.00 | < 5.00 | < 5.00 | < 5.00 | < 4.00 | < 5.00 | < 5.00
8 | CO[C@H]1CC(=O)[C@]2(C)[C@H]3CC[C@]4(C)C([C@H](C)[C@H]5CC(C)=C(C)C(=O)O5)=C[C@H](OC(C)=O)[C@@]4(O)[C@@H]3C[C@H]3O[C@]32C1 | 5.61 | 5.65 | < 5.00 | 5.94 | 5.25 | 5.12 | 5.33
9 | CO[C@@H]1CC(=O)[C@]2(C)[C@H]3CC[C@@]4(C)[C@@](O)([C@@H]3C[C@H]3O[C@]32C1)[C@@H](OC(C)=O)[C@@H]1O[C@@]14[C@H](C)[C@H]1CC(C)=C(C)C(=O)O1 | 5.66 | 5.93 | < 5.00 | 5.67 | 5.45 | < 5.00 | < 5.00
10 | CO[C@]12CC=CC(=O)[C@]1(C)[C@H]1CC[C@@]3(C)[C@](O)([C@@H](OC(C)=O)C[C@@]3(O)[C@H](C)[C@H]3CC(C)=C(C)C(=O)O3)[C@@H]1C[C@H]2O | < 5.00 | < 5.00 | < 5.00 | < 5.00 | 5.45 | < 5.00 | < 5.00
11 | CO[C@H]1C=C([C@H](C)[C@H]2CC(C)=C(C)C(=O)O2)[C@@]2(C)CC[C@H]3[C@@H](C[C@@H](O)[C@@]4(O)CC=CC(=O)[C@]34C)[C@@]12O | < 5.00 | < 5.00 | < 5.00 | < 5.00 | 4.94 | < 5.00 | < 5.00
12 | CC1=C(C)C(=O)O[C@@H]([C@@H](C)C2=C[C@@H]3O[C@@H](C)O[C@@]34[C@@H]3C[C@@H](O)[C@@]5(O)CC=CC(=O)[C@]5(C)[C@H]3CC[C@]24C)C1 | < 5.00 | < 5.00 | < 5.00 | < 5.00 | 4.95 | < 5.00 | < 5.00
13 | O=c1[nH]cc(F)c(=O)[nH]1 [FLUOROURACIL] | < 5.00 | 5.42 | 5.72 | 5.25 |  | 5.56 | 5.05
